The results in this text go back to the array DNA melting data of Ke et al. (doi:10.1101/2024.01.08.574731).

The nature of data set [1]: folding enthalpy; higher = less favourable; fluorescence melt of hairpins on a sequencing array, two-state fit. The following applies: sodium 0.088 M. In outline:
(§1)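 Cy3 fluorescence of library hairpins on a sequenced MiSeq flow cell, with annealed Cy3 and quencher oligos, was imaged in 50 mM Na-HEPES pH 8.0, 25 mM NaCl in 2.5 °C steps up to 60 °C. Signals were normalised to pre-quench Cy3 and to control variants. Melting temperature and folding enthalpy came from bootstrapped two-state fits, inverse-variance combined over four replicates. Fitted temperatures were raised by 9.35 °C to match UV melts.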

The nature of data set [2]: melting temperature; fluorescence melt of hairpins on a sequencing array, two-state fit, raised by 9.35 °C to match UV melts. The following applies: sodium 0.088 M. In outline: as §1

Consider GCTACCGAAAGGTTAGC ((((((....))).))), for which the folding enthalpy in data set [1] was -117 kJ/mol. Also, the Tm in data set [2] stood at 52.7 °C.
Turning to GCTACCGGAAACAGTAGC (((((.(....).))))), the folding enthalpy in data set [1] was -144 kJ/mol. Further, the Tm in data set [2] was found to be 40.6 °C.
Consider GCTACGACGAAAGTCAGC (((..(((....)))))), for which, in data set [1], the folding enthalpy is -71 kJ/mol. In addition, the Tm in data set [2] was found to be 37 °C.
As for GCTACGCGAAAGCCAAGC (((..((....))..))), in data set [1], the folding enthalpy was -55.6 kJ/mol. For the same sequence, in data set [2], the Tm stood at 34.9 °C.
On the same counts, the results for GCTACGCGAAAGCCTCGC ((.(.((....)).).)) are -30.8 kJ/mol and 18.1 °C.
On the same counts, the results for GCTACGCGAAAGCTCAGC (((..((....))..))) are -54.9 kJ/mol and 37 °C.
Take GCTACGGCGAAAGCCAGC (((..(((....)))))): in data set [1], the folding enthalpy is -55.5 kJ/mol. Also, in data set [2], the Tm is 42.9 °C.
For GCTACTCCGAAAGGAAGC (((..(((....)))))), the folding enthalpy in data set [1] was -74.9 kJ/mol. For the same sequence, in data set [2], the Tm came out at 30.1 °C.
As for GCTACTCGAAAGAGAAGC (((.(((....))).))), the folding enthalpy in data set [1] was -120 kJ/mol. The Tm in data set [2] was found to be 50.4 °C.
Take GCTACTCGAAAGAGCAGC (((.(((....))).))): the folding enthalpy in data set [1] is -158 kJ/mol. Also, the Tm in data set [2] came to 49.6 °C.
On the same counts, the results for GCTACTGAAAAGTAGC ((((((....)))))) are -147 kJ/mol and 56.7 °C.
For the sequence GCTACTGGAAACAGCAGC (((.(((....))).))), in data set [1], the folding enthalpy is -120 kJ/mol. In addition, the Tm in data set [2] came to 44.7 °C.
With GCTAGAGGAAACTTTAGC ((((.((....)).)))), the folding enthalpy in data set [1] is -87.2 kJ/mol. Moreover, in data set [2], the Tm is 35 °C.
Consider GCTAGCGAAAGCTAAAGC ((((((....)))..))), for which, in data set [1], the folding enthalpy is -79.9 kJ/mol. Further, the Tm in data set [2] was 46 °C.
For the sequence GCTAGCGAAAGCTACAGC ((((((....)))..))), in data set [1], the folding enthalpy is -64.8 kJ/mol. Besides, the Tm in data set [2] was 39.6 °C.
For GCTAGCGAAAGCTTGAGC ((((((....)))..))), in that order: -56.5 kJ/mol and 41.2 °C.
As for GCTAGGCGAAAGCACAGC (((..((....))..))), the folding enthalpy in data set [1] was -81.4 kJ/mol. In data set [2], the Tm stood at 46.3 °C.
On the same counts, the results for GCTAGGCGAAAGCAGAGC (((..((....))..))) are -98.4 kJ/mol and 53.3 °C.
For GCTAGGCGAAAGCATAGC ((((.((....)).)))), in data set [1], the folding enthalpy was -137 kJ/mol. The Tm in data set [2] came to 64.6 °C.
In the case of GCTAGGCGAAAGCATCGC ((.(.((....)).).)), the folding enthalpy in data set [1] was -66.7 kJ/mol. The Tm in data set [2] was found to be 38 °C.
As for GCTAGGCGAAAGCATGGC ((.(.((....)).).)), the folding enthalpy in data set [1] is -86.7 kJ/mol. Besides, the Tm in data set [2] is 50.1 °C.
GCTAGGCGAAAGCCCTGC ((..(((....)))..)): in data set [1], the folding enthalpy is -51.3 kJ/mol. Also, the Tm in data set [2] is 39.8 °C.
For GCTAGGCGAAAGCCTTGC ((.((((....)))).)), in that order: -88.3 kJ/mol and 61.8 °C.
GCTAGGCGAAAGCGTGGC ((.(.((....)).).)): in data set [1], the folding enthalpy was -81.6 kJ/mol. Besides, in data set [2], the Tm was found to be 49.8 °C.
On the same counts, the results for GCTAGGCGAAAGCTTAGC ((((.((....)).)))) are -130 kJ/mol and 61 °C.
Turning to GCTAGGGAAACCTAGC ((((((....)))))), in data set [1], the folding enthalpy is -154 kJ/mol. In addition, the Tm in data set [2] amounted to 58.4 °C.
Turning to GCTAGTCGAAAGACAGC (((.(((....)))))), the folding enthalpy in data set [1] is -104 kJ/mol. In addition, the Tm in data set [2] was 52.1 °C.
In the case of GCTAGTGGAAACACCAGC (((.(((....))).))), the folding enthalpy in data set [1] was -98.9 kJ/mol. Besides, in data set [2], the Tm turned out to be 39.2 °C.
GCTATAACGAAAGTTAGC (((..(((....)))))): the folding enthalpy in data set [1] is -82.9 kJ/mol. Further, the Tm in data set [2] turned out to be 37.5 °C.
Take GCTATACGAAAGTACAGC (((.(((....))).))): the folding enthalpy in data set [1] was -126 kJ/mol. The Tm in data set [2] amounted to 41.8 °C.
For GCTATACGAAAGTAGAGC (((.(((....))).))), in that order: -160 kJ/mol and 53.4 °C.
For GCTATAGAAATATAGC ((((((....)))))), in that order: -138 kJ/mol and 42.8 °C.
Take GCTATAGGAAACTATAGC (((((((....))))))): in data set [1], the folding enthalpy was -165 kJ/mol. Moreover, the Tm in data set [2] worked out at 53.2 °C.
Take GCTATAGGAAACTGTAGC ((((.((....)).)))): in data set [1], the folding enthalpy is -137 kJ/mol. In addition, the Tm in data set [2] is 43.5 °C.
For GCTATATCGAAAGATAGC (((..(((....)))))), in that order: -105 kJ/mol and 36.2 °C.
For GCTATCGAAAGATAAGC ((((((....))).))), in that order: -112 kJ/mol and 45 °C.
In the case of GCTATCGAAAGATCCAGC ((((((....)))..))), the folding enthalpy in data set [1] was -55.6 kJ/mol. In addition, the Tm in data set [2] is 26.1 °C.
